# Sampled rows, rich in hits. Any-hit rate of the full collection: about 2.3%.
# TRPC6 inh – inhibitors of mouse TRPC6 channel; Q61143; HEK293-TRPC6, membrane potential dye, ACh-evoked depolarization; active compounds read low; B-score at 10 µM; actives 1.1% (n = 310,000);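 active = B-score under library mean minus 3 SD, initial fluorescence not abnormally high, positive integrated signal ratio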;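 also: B-score derived from integrated fluorescence ratio over the kinetic read; more negative B-score means stronger inhibition of depolarization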
# Target sequence (Q61143 whole entry, looked up): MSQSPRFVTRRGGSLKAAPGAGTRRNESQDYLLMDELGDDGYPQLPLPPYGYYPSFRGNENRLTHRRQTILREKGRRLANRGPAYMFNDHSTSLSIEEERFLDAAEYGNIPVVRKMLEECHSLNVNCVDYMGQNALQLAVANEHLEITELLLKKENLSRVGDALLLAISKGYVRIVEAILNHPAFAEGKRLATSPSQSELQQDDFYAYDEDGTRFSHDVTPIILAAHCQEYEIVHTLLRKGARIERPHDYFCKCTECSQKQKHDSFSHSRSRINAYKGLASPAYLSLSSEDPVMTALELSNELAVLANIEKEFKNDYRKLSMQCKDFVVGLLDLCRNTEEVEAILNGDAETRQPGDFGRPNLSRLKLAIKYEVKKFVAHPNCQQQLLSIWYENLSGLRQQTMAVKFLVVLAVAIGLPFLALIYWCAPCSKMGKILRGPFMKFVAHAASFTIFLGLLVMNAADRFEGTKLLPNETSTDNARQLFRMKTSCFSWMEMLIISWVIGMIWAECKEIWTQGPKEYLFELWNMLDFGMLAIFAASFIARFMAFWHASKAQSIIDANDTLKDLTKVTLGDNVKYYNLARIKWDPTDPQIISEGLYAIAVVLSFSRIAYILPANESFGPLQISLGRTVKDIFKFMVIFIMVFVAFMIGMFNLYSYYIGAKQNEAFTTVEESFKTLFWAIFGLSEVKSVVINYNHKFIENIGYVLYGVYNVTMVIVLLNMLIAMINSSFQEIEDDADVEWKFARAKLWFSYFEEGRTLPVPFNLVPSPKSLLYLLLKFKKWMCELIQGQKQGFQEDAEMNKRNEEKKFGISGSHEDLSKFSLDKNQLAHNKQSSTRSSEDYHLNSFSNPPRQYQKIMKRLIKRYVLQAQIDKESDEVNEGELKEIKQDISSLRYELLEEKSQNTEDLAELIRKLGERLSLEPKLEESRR
# TRPC4 act – TRPC4 (mouse) channel activation; Q9QUQ5; B-score at 10 µM; HEK293 TRPC4beta/mu-opioid, Fluo4 calcium fluorescence; active compounds read high; actives 0.49% (n = 310,000); AID 2237;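 active = B-score above 5 SD of library B-scores, and initial fluorescence ratio not above library mean plus 5 SD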;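 also: positive B-score marks a calcium rise read as TRPC4 activation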
#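 system = HEK293 cells stably co-expressing mouse TRPC4beta and mu-opioid receptor | schedule = Fluo4 dye loading 45 min at room temperature, 110 s recording | measure = B-scored integrated calcium fluorescence ratio | signal = Fluo4 calcium-sensitive dye fluorescence, kinetic, 1 Hz baseline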
# TRPC4 PAM – allosteric potentiators of mouse TRPC4 channel | Q9QUQ5 | HEK293 TRPC4beta/mu-opioid, DAMGO EC20, Fluo-4 Ca2+ flux; active compounds read high | B-score at 10 µM | actives 0.42% (n = 310,000);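 active = B-score of calcium response area above 5 SD of library B-scores, with initial fluorescence ratio within 5 SD of library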;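 also: B-score of integrated fluorescence ratio over time as area under calcium response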
# DNA FID counter – fluorescent intercalator displacement, NS3 helicase counter-screen; DNA fluorescent intercalator displacement, fluorescence; actives 0.17% (n = 290,000); inhibition, % at 7.9 µM; in the data active = inhibition above about 37%;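 also: 0% = vehicle and 100% = reference compound; higher means more ethidium bromide displaced from hairpin DNA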
# TRPC6 act – activators of mouse TRPC6 channel | HEK293-TRPC6 membrane potential dye fluorescence; active compounds read high | B-score at 10 µM | actives 0.13% (n = 310,000) | AID 2550;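 active = B-score of the integrated fluorescence ratio above library mean plus 3 SD, and starting fluorescence ratio within library mean plus 5 SD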;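 also: higher score means more depolarization so channel activation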
# TRPC4 inh – TRPC4 (mouse) channel inhibition | B-score at 10 µM | HEK293 TRPC4beta/mu-opioid, DAMGO-evoked Fluo4 calcium flux; active compounds read low | actives 0.39% (n = 300,000) | Q9QUQ5;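 active = B-score over 3 SD under the library average, no early fluorescence shift, positive overall ratio signal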
#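 test system = HEK293 cells with stable TRPC4beta plus mu-opioid receptor expression | detection = Fluo4 Ca2+ flux fluorescence | read-out = integrated fluorescence ratio relative to baseline, converted to per-well B score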
# TRPC4 spec 2 – second check of whether TRPC6 inhibitors also affect mouse TRPC4; shares compounds with TRPC6 inh; HEK293 TRPC4/MOR, membrane potential dye fluorescence; channel activated by saturating DAMGO dose; inhibition, % at 10 µM; actives 42% (n = 920); AID 2776;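 active = compounds whose fluorescence signal differed from control wells by over 3 SD, either direction, in both duplicate plates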
# TRPC4 spec – mouse TRPC4 off-target activity of TRPC6 inhibitors; shares compounds with TRPC6 inh; HEK293 TRPC4/mu-opioid, membrane potential fluorescence; activity change, negative = inhibition, % at 10 µM; actives 61% (n = 920);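 active = rise or fall in signal beyond 3 SD of buffer-only wells in both replicate plates, either sign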;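 also: integrated kinetic ratio of fluorescence range over baseline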
# HEK293 MPD ctr 2-1 – parental HEK293 nonspecific activity of TRPC6 inhibitors, second screen; parental HEK293 membrane potential dye fluorescence; maximal acetylcholine challenge after compound addition; shares compounds with TRPC6 inh; actives 31% (n = 920); signal change vs control, % at 10 µM;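 active = membrane potential signal moving either way by over 3 SD of the maximum-effect control, in both duplicate plates, meaning non-specific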
# HEK293 MPD ctr-1 – checks TRPC6 inhibitor effects in parental HEK293 cells; shares compounds with TRPC6 inh; parental HEK293 membrane potential dye fluorescence; membrane potential signal change, % at 10 µM; actives 60% (n = 920); AID 2780;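 active = membrane potential signal shifting up or down by more than 3 SD of buffer-only wells, on both duplicate plates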
# HEK293 MPD ctr-2 – checks TRPC6 modulator effects in parental HEK293 cells. shares compounds with TRPC6 inh. actives 51% (n = 2,400). membrane potential dye fluorescence. membrane potential signal change, % at 10 µM;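 active = membrane potential signal moves up or down beyond 5 SD from buffer-only wells, on both duplicate plates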
# HEK293 MPD ctr 2-2 – second check of TRPC6 modulator effects in parental HEK293 cells; shares compounds with TRPC6 inh; membrane potential dye fluorescence; after compound, maximal acetylcholine stimulation; inhibition, % at 10 µM; actives 14% (n = 2,400);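 active = membrane potential signal drops by more than 5 SD from the mean control signal, in both duplicate plates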;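 also: plate controls were acetylcholine ECmax control wells for no effect and buffer only wells for full effect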
# TRPC4/MOR mod – mouse TRPC4 off-target activity of TRPC6 modulators; shares compounds with TRPC6 inh; HEK293 TRPC4/mu-opioid, membrane potential fluorescence; percent change from control (negative = decrease, positive = increase), % at 10 µM; actives 69% (n = 2,400); AID 488927;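 active = membrane potential signal moved up or down beyond 5 SD of buffer control wells, in both duplicate plates, actives on both sides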;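 also: plate controls were assay buffer wells for no effect and DAMGO maximal-effect wells for full effect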
# TRPC4/MOR inh 2 – second selectivity test of TRPC6 modulators against mouse TRPC4. HEK293 TRPC4/mu-opioid, membrane potential dye fluorescence; stimulated with maximal-effect DAMGO. shares compounds with TRPC6 inh. actives 55% (n = 2,400). inhibition, % at 10 µM;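 active = drop in membrane potential signal beyond 5 SD of the control wells in both duplicate plates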;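 also: TRPC4 counter screen for TRPC6 hits run under conditions tuned for TRPC6 not TRPC4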
# TRPC6 inh conf – mouse TRPC6 inhibitor confirmation. actives 43% (n = 3,300). AID 488960. inhibition, % at 10 µM. shares compounds with TRPC6 inh. HEK293-TRPC6, membrane potential dye, ACh-evoked depolarization;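 active = fluorescence ratio falls more than 5 SD below the full-stimulation control mean, in both duplicate runs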;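 also: integrated fluorescence ratio of peak minus minimum over baseline after agonist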
# TRPC6 act confirm – mouse TRPC6 activator confirmation; actives 11% (n = 2,800); AID 488961; activation, % at 10 µM; HEK293-TRPC6 membrane potential dye fluorescence, FDSS; shares compounds with TRPC6 inh;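 active = ratio signal rise beyond 5 SD above unstimulated control wells' mean, seen in both duplicate runs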;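 also: plate controls were buffer EC0 wells for no effect and acetylcholine ECmax response for full effect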
# * = called active by the depositor; i = inactive; x = no result shown.
SMILES,TRPC6 inh,TRPC4 act,TRPC4 PAM,DNA FID counter,TRPC6 act,TRPC4 inh,HEK293 MPD ctr-2,HEK293 MPD ctr 2-2,TRPC4/MOR mod,TRPC4/MOR inh 2,TRPC6 inh conf,TRPC6 act confirm,others
CCC(=O)c1ccc(OCC(=O)OCC(=O)NCCC2=CCCCC2)cc1,i,i,i,x,i,i,x,x,x,x,x,x,
COc1cc(N)ccc1NC(=O)c1cc2ccccc2o1,i,i,i,0.1,i,i,x,x,x,x,x,x,
Cc1nc2nc(SCC(=O)NCCCN3CCCCCC3)nn2c(C)c1Cc1ccccc1Cl,i,i,i,9.5,i,i,x,x,x,x,x,x,
COc1ccc(NC(=O)c2cc(-c3ccncc3)nc3ccc(Br)cc23)cc1OC,i,i,i,-38.1,i,i,x,x,x,x,x,x,
Cc1ccc(C)c(Nc2nc(N)c3ccccc3n2)c1,-15.9*,i,i,8.3,i,i,x,x,x,x,89.6%*,i,TRPC4 spec 2=18.5%*;TRPC4 spec=-30.3%*;HEK293 MPD ctr 2-1=-3.0%*;HEK293 MPD ctr-1=-269.0%*
Fc1ccc2[nH]c3c(c2c1)CN(C(=S)NCc1ccccc1)CC3,-11.7*,i,i,10.6,i,i,x,x,x,x,127.4%*,x,TRPC4 spec 2=i;TRPC4 spec=-12.9%*;HEK293 MPD ctr 2-1=i;HEK293 MPD ctr-1=i
CCN1CCN(c2ncc(C(=O)N3CCN(c4ccccc4OC)CC3)c3ccccc23)CC1,x,x,x,14.4,x,x,x,x,x,x,x,x,
COc1cccc(-c2nc(CS(=O)(=O)CC(=O)NCCCN3CCN(C)CC3)c(C)o2)c1,i,i,i,8.4,i,i,x,x,x,x,x,x,
O=C(NCc1ccccn1)c1nc(Cn2ccc([N+](=O)[O-])n2)no1,i,i,i,-7.8,i,i,x,x,x,x,x,x,
CCCN1C(=O)/C(=C/c2ccc(N3CCCC3)c(C)c2)NC1=S,i,58*,i,-6.1,62.5*,i,670.5%*,i,225.5%*,i,i,135.5%*,
CC(OC(=O)c1cccc(-n2cnnn2)c1)C(=O)Nc1ccc(F)cc1Cl (configuration not stated),i,i,i,x,i,i,x,x,x,x,x,x,
O=C(NCC(=O)N1CCOCC1)c1ccc(Cl)cc1,-9.09*,i,i,-2.1,i,i,i,i,i,i,i,i,
Cc1cccnc1NCC(O)COc1ccccc1 (configuration not stated),-6.48*,i,i,0.0,i,i,i,i,i,i,i,i,
O=C(CSc1nnc(CNC(=O)c2ccccc2F)o1)NC1CCCC1,i,i,i,-5.8,i,i,x,x,x,x,x,x,
Cc1ccc(C)c2c(N)c3c(nc12)CCCCC3 (tested in a mixture with another compound),-5.84*,i,i,4.6,i,-7*,-117.5%*,i,-21.5%*,i,i,i,
O=C(Nc1ccccc1-c1ccccc1)NC1CC2CCCC(C1)N2CCc1ccccc1 (configuration not stated),-6.99*,i,i,8.4,i,i,x,x,x,x,64.9%*,i,TRPC4 spec 2=46.0%*;TRPC4 spec=i;HEK293 MPD ctr 2-1=i;HEK293 MPD ctr-1=-0.2%*
CC(C)(C)c1ccc(C(=O)Oc2ccc3c(c2)OCC3=O)cc1,i,i,i,-16.3,i,i,x,x,x,x,x,x,
CCCCOc1ccc(CSCCN)cc1Cl,-6.24*,i,i,18.9,i,i,i,i,i,59.0%*,45.0%*,i,
NC(=O)COC(=O)c1c2c(nc3ccccc13)CCC2,i,i,i,-2.5,i,i,x,x,x,x,x,x,
CCC(C)c1c(O)nc(SCC(=O)N2CCCCCC2)[nH]c1=O (configuration not stated),i,i,i,-8.3,i,i,x,x,x,x,x,x,
COc1ccccc1CCC(=O)Nc1ccc(S(=O)(=O)Nc2cc(C)nc(C)n2)cc1,i,i,i,x,i,i,x,x,x,x,x,x,
C=CCN(C(=O)c1csnn1)C(C(=O)NC1CCCC1)c1ccc(OC)cc1 (configuration not stated),i,i,i,-15.1,i,i,x,x,x,x,x,x,
CCOC(=O)c1cc2[nH]c3ccccc3c2[n+](-c2ccc([N+](=O)[O-])cc2)c1C,-7.6*,i,i,10.6,i,i,-275.0%*,i,-49.5%*,56.0%*,60.0%*,i,
Cc1onc(-c2ccccc2)c1C(=O)N/N=C/c1cccs1,i,i,i,-14.8,i,i,x,x,x,x,x,x,
COc1ccc(S(=O)(=O)N2CCCCCC2)cc1Br,-6.4*,i,i,0.1,i,i,i,i,9.0%*,i,46.5%*,i,
COc1cc(CCC(=O)NCCc2ccc(F)cc2)cc(OC)c1OC,i,i,i,-16.6,i,i,x,x,x,x,x,x,

# High-throughput results deposited in PubChem by several laboratories.
